Results published in ChEMBL document CHEMBL3616437, “Thiazole compounds with activity against Cryptococcus gattii and Cryptococcus neoformans in vitro” (Eur J Med Chem, 2015).

Key:
Cryptococcus neoformans [1] = assay: Antifungal activity against Cryptococcus gattii ATCC 24065 assessed as reduction in cell viability at 1.9 uM after 6 to 72 hrs by MTT assay; type: functional, Cryptococcus bacillisporus
[2] = system: Cryptococcus bacillisporus; assay: Antifungal activity against Cryptococcus gattii ATCC 32608 assessed as reduction in cell viability after at 1.9 uM 6 to 72 hrs by MTT assay; type: functional
[3] = system: Cryptococcus gattii species complex; assay: Antifungal activity against Cryptococcus gattii L28/02 assessed as reduction in cell viability at 1.9 uM after 6 to 72 hrs by MTT assay; type: functional, Cryptococcus bacillisporus
[4] = system: Cryptococcus gattii species complex; assay: Antifungal activity against Cryptococcus gattii 135L/03 assessed as reduction in cell viability at 1.9 uM after 6 to 72 hrs by MTT assay; type: functional, Cryptococcus bacillisporus
[5] = system: Cryptococcus gattii species complex; assay: Antifungal activity against Cryptococcus gattii 196L/03 assessed as reduction in cell viability at 1.9 uM after 6 to 72 hrs by MTT assay; type: functional, Cryptococcus bacillisporus
[6] = system: Cryptococcus gattii species complex; assay: Antifungal activity against Cryptococcus gattii ICB181 assessed as reduction in cell viability at 1.9 uM after 6 to 72 hrs by MTT assay; type: functional, Cryptococcus bacillisporus
[7] = system: Cryptococcus gattii species complex; assay: Antifungal activity against Cryptococcus gattii L24/01 assessed as reduction in cell viability at 1.9 uM after 6 to 72 hrs by MTT assay; type: functional, Cryptococcus bacillisporus
[8] = system: Cryptococcus gattii species complex; assay: Antifungal activity against Cryptococcus gattii 1913ER assessed as reduction in cell viability at 1.9 uM after 6 to 72 hrs by MTT assay; type: functional, Cryptococcus bacillisporus
Cryptococcus neoformans [9] = assay: Antifungal activity against Cryptococcus neoformans CN31 assessed as reduction in cell viability at 0.9 uM after 6 to 72 hrs by MTT assay; type: functional
Cryptococcus neoformans [10] = assay: Antifungal activity against Cryptococcus neoformans LMM820 assessed as reduction in cell viability at 0.9 uM after 6 to 72 hrs by MTT assay; type: functional
Cryptococcus neoformans [11] = assay: Antifungal activity against Cryptococcus neoformans F10 assessed as reduction in cell viability at 0.9 uM after 6 to 72 hrs by MTT assay; type: functional
Cryptococcus neoformans [12] = assay: Antifungal activity against Cryptococcus neoformans 28JF assessed as reduction in cell viability at 0.9 uM after 6 to 72 hrs by MTT assay; type: functional
Cryptococcus neoformans [13] = assay: Post-antifungal activity against Cryptococcus neoformans CN31 assessed as organism required time to achieve cell population of 10^4 cells/ml at 0.9 uM treated for 1 hr by MTT assay in presence of 0.05 uM amphotericin B; type: functional
[14] = system: Cryptococcus bacillisporus; assay: Antifungal activity against Cryptococcus gattii ATCC 32608 assessed as reduction in cell viability at 3.9 uM after 6 to 72 hrs by MTT assay; type: functional
[15] = system: Cryptococcus gattii species complex; assay: Antifungal activity against Cryptococcus gattii 547/OTTI-97-PI-10 assessed as reduction in cell viability at 3.9 uM after 6 to 72 hrs by MTT assay; type: functional, Cryptococcus bacillisporus
[16] = system: Cryptococcus gattii species complex; assay: Antifungal activity against Cryptococcus gattii 135L/03 assessed as reduction in cell viability at 3.9 uM after 6 to 72 hrs by MTT assay; type: functional, Cryptococcus bacillisporus
[17] = system: Cryptococcus gattii species complex; assay: Antifungal activity against Cryptococcus gattii 196L/03 assessed as reduction in cell viability at 3.9 uM after 6 to 72 hrs by MTT assay; type: functional, Cryptococcus bacillisporus
[18] = system: Cryptococcus gattii species complex; assay: Antifungal activity against Cryptococcus gattii L27/01 assessed as reduction in cell viability at 3.9 uM after 6 to 72 hrs by MTT assay; type: functional, Cryptococcus bacillisporus
[19] = system: Cryptococcus gattii species complex; assay: Antifungal activity against Cryptococcus gattii ICB181 assessed as reduction in cell viability at 3.9 uM after 6 to 72 hrs by MTT assay; type: functional, Cryptococcus bacillisporus
[20] = system: Cryptococcus gattii species complex; assay: Antifungal activity against Cryptococcus gattii L24/01 assessed as reduction in cell viability at 3.9 uM after 6 to 72 hrs by MTT assay; type: functional, Cryptococcus bacillisporus
[21] = system: Cryptococcus gattii species complex; assay: Antifungal activity against Cryptococcus gattii LMM818 assessed as reduction in cell viability at 3.9 uM after 6 to 72 hrs by MTT assay; type: functional, Cryptococcus bacillisporus
[22] = system: Cryptococcus gattii species complex; assay: Antifungal activity against Cryptococcus gattii 1913ER assessed as reduction in cell viability at 3.9 uM after 6 to 72 hrs by MTT assay; type: functional, Cryptococcus bacillisporus
Cryptococcus neoformans [23] = assay: Antifungal activity against Cryptococcus neoformans ATCC 28957 assessed as reduction in cell viability at 3.9 uM after 6 to 72 hrs by MTT assay; type: functional
Cryptococcus neoformans [24] = assay: Antifungal activity against Cryptococcus neoformans ATCC 62066 assessed as reduction in cell viability at 3.9 uM after 6 to 72 hrs by MTT assay; type: functional
Cryptococcus neoformans [25] = assay: Antifungal activity against Cryptococcus neoformans CN31 assessed as reduction in cell viability at 3.9 uM after 6 to 72 hrs by MTT assay; type: functional
Cryptococcus neoformans [26] = assay: Antifungal activity against Cryptococcus neoformans 96806 assessed as reduction in cell viability at 3.9 uM after 6 to 72 hrs by MTT assay; type: functional
Cryptococcus neoformans [27] = assay: Antifungal activity against Cryptococcus neoformans 5396 assessed as reduction in cell viability at 3.9 uM after 6 to 72 hrs by MTT assay; type: functional
Cryptococcus neoformans [28] = assay: Antifungal activity against Cryptococcus neoformans 28JF assessed as reduction in cell viability at 3.9 uM after 6 to 72 hrs by MTT assay; type: functional
Cryptococcus neoformans [29] = assay: Antifungal activity against Cryptococcus neoformans VM-MCMMPI assessed as reduction in cell viability at 3.9 uM after 6 to 72 hrs by MTT assay; type: functional
[30] = system: Cryptococcus gattii species complex; assay: Antifungal activity against Cryptococcus gattii 23/10993 assessed as reduction in cell viability at 26 uM after 6 to 72 hrs by MTT assay; type: functional, Cryptococcus bacillisporus
Procedure, shortened: (§1)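 Time-kill setup: colonies from two 48 h, 35°C SDA passages were suspended in saline to 70% transmittance at 530 nm. They were then diluted to 1-5 x10^3 cells/mL in RPMI with L-glutamine buffered to pH 7.0 with 0.165 M MOPS. Plates were incubated at 35°C for 0-72 h, then MTT (5.0 mg/mL) was added for 3 h. After isopropanol, absorbance was read at 490 nm. Drug-free controls were included, results were confirmed by SDA colony counts, and assays were run in triplicate.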

[31] = system: Cryptococcus gattii species complex; assay: Antifungal activity against Cryptococcus gattii 547/OTTI-97-PI-10 assessed as reduction in cell viability at 26 uM after 6 to 72 hrs by MTT assay; type: functional, Cryptococcus bacillisporus; procedure, shortened: as §1
Cryptococcus neoformans [32] = assay: Antifungal activity against Cryptococcus neoformans ATCC 62066 assessed as reduction in cell viability at 26 uM after 6 to 72 hrs by MTT assay; type: functional; procedure, shortened: as §1
Cryptococcus neoformans [33] = assay: Antifungal activity against Cryptococcus neoformans CN31 assessed as reduction in cell viability at 1.9 uM after 6 to 72 hrs by MTT assay; type: functional
[34] = system: Cryptococcus gattii species complex; assay: Antifungal activity against Cryptococcus gattii L27/01 assessed as reduction in cell viability at 0.12 uM after 6 to 72 hrs by MTT assay; type: functional, Cryptococcus bacillisporus
[35] = system: Cryptococcus gattii species complex; assay: Antifungal activity against Cryptococcus gattii ICB181 assessed as reduction in cell viability at 0.12 uM after 6 to 72 hrs by MTT assay; type: functional, Cryptococcus bacillisporus
[36] = system: Cryptococcus gattii species complex; assay: Antifungal activity against Cryptococcus gattii 1913ER assessed as reduction in cell viability at 0.12 uM after 6 to 72 hrs by MTT assay; type: functional, Cryptococcus bacillisporus
Cryptococcus neoformans [37] = assay: Antifungal activity against Cryptococcus neoformans CN31 assessed as reduction in cell viability at 0.12 uM after 6 to 72 hrs by MTT assay; type: functional

COc1ccc(-c2csc(N/N=C(\C)CCO)n2)cc1
90%: Activity (Cryptococcus neoformans [1]) | Activity [2] | Activity [3] | Activity [4] | Activity [5] | Activity [6] | Activity [7] | Activity [8] | Activity (Cryptococcus neoformans [9]) | Activity (Cryptococcus neoformans [10]) | Activity (Cryptococcus neoformans [11]) | Activity (Cryptococcus neoformans [12])
2.1 h: Time (Cryptococcus neoformans [13])

c1ccc(-c2csc(NN=C3CCCC3)n2)cc1
80%: Activity [14] | Activity [15] | Activity [16] | Activity [17] | Activity [18] | Activity [19] | Activity [20] | Activity [21] | Activity [22] | Activity (Cryptococcus neoformans [23]) | Activity (Cryptococcus neoformans [24]) | Activity (Cryptococcus neoformans [25]) | Activity (Cryptococcus neoformans [26]) | Activity (Cryptococcus neoformans [27]) | Activity (Cryptococcus neoformans [28]) | Activity (Cryptococcus neoformans [29])

OC(Cn1cncn1)(Cn1cncn1)c1ccc(F)cc1F [FLUCONAZOLE]
80%: Activity [30] | Activity [31] | Activity (Cryptococcus neoformans [32])

C(=N\Nc1nc(-c2ccccc2)cs1)/C1CCCCC1
90%: Activity (Cryptococcus neoformans [1]) | Activity [2] | Activity [3] | Activity [4] | Activity [5] | Activity [6] | Activity [7] | Activity [8] | Activity (Cryptococcus neoformans [33])

C[C@@H]1[C@H](O)[C@@H](C)/C=C/C=C/C=C/C=C/C=C/C=C/C=C/[C@H](O[C@@H]2O[C@H](C)[C@@H](O)[C@H](N)[C@@H]2O)C[C@@H]2O[C@](O)(C[C@@H](O)C[C@@H](O)[C@H](O)CC[C@@H](O)C[C@@H](O)CC(=O)O[C@H]1C)C[C@H](O)[C@H]2C(=O)O [AMPHOTERICIN B]
90%: Activity [34] | Activity [35] | Activity [36] | Activity (Cryptococcus neoformans [37])

COc1ccc(-c2csc(N/N=C/C3CCCCC3)n2)cc1
80%: Activity [14] | Activity [15] | Activity [16] | Activity [17] | Activity [18] | Activity [19] | Activity [20] | Activity [21] | Activity [22] | Activity (Cryptococcus neoformans [23]) | Activity (Cryptococcus neoformans [24]) | Activity (Cryptococcus neoformans [25]) | Activity (Cryptococcus neoformans [26]) | Activity (Cryptococcus neoformans [27]) | Activity (Cryptococcus neoformans [28]) | Activity (Cryptococcus neoformans [29])
